Assay results reported in ChEMBL document CHEMBL4028848, “Discovery of N-{4-[5-(4-Fluorophenyl)-3-methyl-2-methylsulfanyl-3H-imidazol-4-yl]-pyridin-2-yl}-acetamide (CBS-3595), a Dual p38α MAPK/PDE-4 Inhibitor with Activity against TNFα-Related Diseases” (J Med Chem, 2017).
Where “and” joins values, the source holds several entries; their conditions need not be identical. Equal values may be shown once. Calls of active or inactive are those of the source. No cut-off for these calls is given here.

What was measured:
[1] = Apparent permeability in human Caco2 cells at 10 uM; type: ADME, cell-based; conditions: Caco-2
[2] = tested on: Rattus norvegicus; assay: In vivo inhibition of P38 MAPKalpha in Lewis rat assessed as decrease in LPS-stimulated TNFalpha level in serum at 10 mg/kg, po pretreated for 1 hr followed by LPS addition measured after 1.5 hrs post dose relative to control; type: functional
Procedure, shortened: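 Lewis rats, n = 8/group: females dosed orally at 10 mg/kg at −1, −3 or −5 h relative to LPS challenge, plus one male group dosed at −1 h. Male and female vehicle controls were given at −1 h. Serum TNFα was measured after LPS and compared with vehicle.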

[3] = Fraction unbound in human plasma; type: ADME, cell-free
Procedure, shortened: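 Plasma protein binding measured in human, Sprague–Dawley rat and Cynomolgus monkey plasma at 1, 10 and 30 μM compound. Reported as unbound fraction (%).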

[4] = tested on: Rattus norvegicus; assay: In vivo inhibition of P38 MAPKalpha in Sprague-Dawley rat assessed as decrease in LPS-stimulated TNFalpha level in serum at 3 mg/kg, po pretreated for 1 hr followed by LPS addition measured after 2 hrs relative to control; type: functional
[5] = tested on: Rattus norvegicus; assay: In vivo inhibition of P38 MAPKalpha in Lewis rat assessed as decrease in LPS-stimulated TNFalpha level in serum at 30 mg/kg pretreated for 1 hrs followed by LPS addition measured after 1.5 hrs post dose; type: functional, organism-based
[6] = tested on: Rattus norvegicus; assay: In vivo inhibition of P38 MAPKalpha in Lewis rat assessed as decrease in LPS-stimulated TNFalpha level in serum at 30 mg/kg pretreated for 3 hrs followed by LPS addition measured after 1.5 hrs post dose; type: functional, organism-based
[7] = organism: Homo sapiens; assay: Inhibition of PDE4 in LPS-stimulated human whole blood assessed as decrease in leukotriene B4 level in plasma
[8] = target: CYP2D6 (Homo sapiens, UniProt P10635); assay: Inhibition of CYP2D6 (unknown origin) at 10 uM by fluorimetric assay relative to control; type: ADME
Procedure, shortened: (§1)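 CYP1A2, CYP2C9, CYP2C19, CYP3A4 and CYP2D6 were tested as a panel for cytochrome P450 interaction.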

[9] = AUC (0 to t) in Wistar rat at 30 mg/kg, po administered as single dose via gavage by LC-MS/MS analysis; type: ADME, organism-based; conditions: in vivo
Procedure, shortened: (§2)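 Male and female Wistar rats received a single oral gavage of 30 mg/kg. Parameters are given as the mean of the two sexes.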

[10] = tested on: Rattus norvegicus; assay: Toxicity in Wistar rat assessed as effect on microscopic appearance of liver at 100 to 2500 mg/kg, po administered for 48 hrs followed by administration of 300 mg/kg, bid for 7 days starting 8 hrs interval between first and second dose measured after 7 days; type: organism-based; conditions: in vivo, 168 h
[11] = target: CYP1A2 (Homo sapiens, UniProt P05177); assay: Inhibition of CYP1A2 (unknown origin) at 10 uM by fluorimetric assay relative to control; type: ADME; procedure, shortened: as §1
[12] = target: Mitogen-activated protein kinase 10 (Homo sapiens) (UniProt P53779); assay: Inhibition of human recombinant full length N-terminal His6 tagged JNK3 expressed in Sf21 cells at 10 uM relative to control
[13] = tested on: Rattus norvegicus; assay: Toxicity in Wistar rat assessed as effect on microscopic appearance of spleen at 100 to 2500 mg/kg, po administered for 48 hrs followed by administration of 300 mg/kg, bid for 7 days starting 8 hrs interval between first and second dose measured after 7 days; type: organism-based; conditions: in vivo, 168 h
[14] = target: CYP2C9 (Homo sapiens, UniProt P11712); assay: Inhibition of CYP2C9 (unknown origin) at 10 uM by fluorimetric assay relative to control; type: ADME; procedure, shortened: as §1
[15] = Cmax in Wistar rat at 30 mg/kg, po administered as single dose via gavage by LC-MS/MS analysis; type: ADME, organism-based; design: dose 30 mg/kg, route oral; conditions: in vivo; procedure, shortened: as §2
[16] = target: Mitogen-activated protein kinase 9 (Homo sapiens) (UniProt P45984); assay: Inhibition of human recombinant full length N-terminal His6 tagged JNK2 expressed in Sf21 cells at 10 uM relative to control
[17] = tested on: Rattus norvegicus; assay: Toxicity in Wistar rat assessed as change in body weight at 100 to 2500 mg/kg, po administered for 48 hrs followed by administration of 300 mg/kg, bid for 7 days starting 8 hrs interval between first and second dose measured after 7 days; type: organism-based; conditions: in vivo, 168 h
Procedure, shortened: (§3)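 Wistar rats, maximum-tolerated-dose estimate in two steps. Step one: single oral doses of 100 (n = 1), 500 (n = 1) and 2500 mg/kg (n = 3), with clinical signs watched for 48 h. Step two: 300 mg/kg (n = 5) twice daily for 7 days, second dose 8 h after the first. After 7 days, body weight gain, blood cell number and composition, liver enzymes, and macroscopic liver and spleen were recorded.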

[18] = Tmax in Wistar rat at 30 mg/kg, po administered as single dose via gavage by LC-MS/MS analysis; type: ADME, organism-based; conditions: in vivo
Procedure, shortened: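 Male and female Wistar rats each received a single 30 mg/kg oral gavage dose. Tmax is the mean of males and females.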

[19] = tested on: Rattus norvegicus; assay: Toxicity in Wistar rat assessed as effect on number of blood cells at 100 to 2500 mg/kg, po administered for 48 hrs followed by administration of 300 mg/kg, bid for 7 days starting 8 hrs interval between first and second dose measured after 7 days; type: organism-based; conditions: in vivo, 168 h; procedure, shortened: as §3
[20] = target: Mitogen-activated protein kinase 11 (Homo sapiens) (UniProt Q15759); assay: Inhibition of p38beta (unknown origin) at 10 uM relative to control
[21] = tested on: Mus musculus; assay: Toxicity in DBA/1 mouse model of collagen-induced arthritis at 50 mg/kg, bid administered on day 22 post second injection of type 2 collagen; type: organism-based; conditions: in vivo
Procedure, shortened: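 Male DBA/1 mice with collagen-induced arthritis were dosed at 50 mg/kg b.i.d. starting on day 22, 1 day after the type II collagen boost. Animals were monitored for signs of toxicity, including body weight loss relative to controls.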

[22] = target: Mitogen-activated protein kinase 8 (Homo sapiens) (UniProt P45983); assay: Inhibition of human recombinant full length N-terminal His6 tagged JNK1 expressed in Sf21 cells at 10 uM relative to control
[23] = target: CYP2C19 (Homo sapiens, UniProt P33261); assay: Inhibition of CYP2C19 (unknown origin) at 10 uM by fluorimetric assay relative to control; type: ADME; procedure, shortened: as §1
[24] = Half life in Wistar rat at 30 mg/kg, po administered as single dose via gavage by LC-MS/MS analysis; type: ADME, organism-based; conditions: in vivo
Procedure, shortened: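 Single oral gavage dose of 30 mg/kg given to male and female Wistar rats. PK parameters are reported as the mean of males and females.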

[25] = tested on: Mus musculus; assay: Protection against LPS/galactosamine-induced endotoxemia in Balb/c mouse assessed as inhibition of plasma TNFalpha level at 10 mg/kg, po pretreated for 1 hr followed by LPS/galactosamine addition measured after 90 mins relative to control; type: functional
[26] = tested on: Rattus norvegicus; assay: Toxicity in Wistar rat assessed as effect on liver enzyme at 100 to 2500 mg/kg, po administered for 48 hrs followed by administration of 300 mg/kg, bid for 7 days starting 8 hrs interval between first and second dose measured after 7 days; type: organism-based; conditions: in vivo, 168 h; procedure, shortened: as §3
[27] = tested on: Mus musculus; assay: Antiarthritic activity in DBA/1 mouse assessed as decrease in collagen-induced arthritic score at 50 mg/kg, bid administered on day 22 post second injection of type 2 collagen; type: functional, organism-based
Procedure, shortened: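 Collagen-induced arthritis in male DBA/1 mice. Dosing at 50 mg/kg b.i.d. began on day 22, one day after the second (boost) injection of type II collagen.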

[28] = target: CYP3A4 (Homo sapiens, UniProt P08684); assay: Inhibition of CYP3A4 (unknown origin) at 10 uM by fluorimetric assay relative to control; type: ADME; procedure, shortened: as §1
[29] = tested on: Rattus norvegicus; assay: Toxicity in Wistar rat assessed as effect on composition of blood cells at 100 to 2500 mg/kg, po administered for 48 hrs followed by administration of 300 mg/kg, bid for 7 days starting 8 hrs interval between first and second dose measured after 7 days; type: organism-based; conditions: in vivo, 168 h; procedure, shortened: as §3
[30] = organism: Homo sapiens; assay: Inhibition of PDE4 in human U937 cells assessed as [3H]cAMP hydrolysis at 10 uM relative to control; type: cell-based

Sequence of Mitogen-activated protein kinase 11 (Homo sapiens) (Q15759 whole entry): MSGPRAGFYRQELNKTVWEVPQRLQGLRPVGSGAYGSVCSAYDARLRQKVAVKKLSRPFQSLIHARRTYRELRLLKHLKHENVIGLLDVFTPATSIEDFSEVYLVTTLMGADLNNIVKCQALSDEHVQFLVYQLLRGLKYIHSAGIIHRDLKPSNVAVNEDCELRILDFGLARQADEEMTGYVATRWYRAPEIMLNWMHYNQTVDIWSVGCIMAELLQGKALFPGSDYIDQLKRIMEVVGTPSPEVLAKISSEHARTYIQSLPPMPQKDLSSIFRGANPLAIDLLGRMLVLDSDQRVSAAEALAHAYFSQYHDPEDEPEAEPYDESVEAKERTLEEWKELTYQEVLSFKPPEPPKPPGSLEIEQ
Sequence of CYP2D6 (P10635 whole entry): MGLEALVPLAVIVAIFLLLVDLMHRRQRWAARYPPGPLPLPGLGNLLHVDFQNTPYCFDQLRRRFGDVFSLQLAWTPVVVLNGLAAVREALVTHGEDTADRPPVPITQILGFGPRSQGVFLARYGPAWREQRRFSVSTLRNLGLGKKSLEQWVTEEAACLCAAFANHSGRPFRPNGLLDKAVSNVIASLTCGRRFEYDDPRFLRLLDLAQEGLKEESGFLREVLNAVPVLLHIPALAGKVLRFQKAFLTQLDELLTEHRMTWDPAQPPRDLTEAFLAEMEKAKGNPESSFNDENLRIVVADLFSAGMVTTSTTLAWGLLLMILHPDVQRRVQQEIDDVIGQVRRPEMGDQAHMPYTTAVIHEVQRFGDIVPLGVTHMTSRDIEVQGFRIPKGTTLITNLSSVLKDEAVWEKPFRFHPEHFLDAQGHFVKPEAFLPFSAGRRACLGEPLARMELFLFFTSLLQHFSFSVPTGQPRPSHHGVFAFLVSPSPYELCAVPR
Sequence of CYP2C19 (P33261 whole entry): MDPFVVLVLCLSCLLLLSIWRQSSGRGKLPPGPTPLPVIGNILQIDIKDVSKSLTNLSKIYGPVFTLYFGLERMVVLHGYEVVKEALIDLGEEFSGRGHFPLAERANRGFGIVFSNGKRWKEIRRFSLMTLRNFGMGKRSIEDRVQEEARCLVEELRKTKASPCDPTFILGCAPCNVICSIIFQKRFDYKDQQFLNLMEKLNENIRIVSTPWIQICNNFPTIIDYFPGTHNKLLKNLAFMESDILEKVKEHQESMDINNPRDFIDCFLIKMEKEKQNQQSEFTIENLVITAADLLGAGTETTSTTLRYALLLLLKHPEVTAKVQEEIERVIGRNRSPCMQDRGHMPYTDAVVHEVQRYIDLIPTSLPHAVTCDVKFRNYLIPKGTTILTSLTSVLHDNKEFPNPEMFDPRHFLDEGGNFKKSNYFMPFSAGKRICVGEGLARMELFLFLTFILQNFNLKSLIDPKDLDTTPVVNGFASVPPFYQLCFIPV
Sequence of CYP1A2 (P05177 whole entry): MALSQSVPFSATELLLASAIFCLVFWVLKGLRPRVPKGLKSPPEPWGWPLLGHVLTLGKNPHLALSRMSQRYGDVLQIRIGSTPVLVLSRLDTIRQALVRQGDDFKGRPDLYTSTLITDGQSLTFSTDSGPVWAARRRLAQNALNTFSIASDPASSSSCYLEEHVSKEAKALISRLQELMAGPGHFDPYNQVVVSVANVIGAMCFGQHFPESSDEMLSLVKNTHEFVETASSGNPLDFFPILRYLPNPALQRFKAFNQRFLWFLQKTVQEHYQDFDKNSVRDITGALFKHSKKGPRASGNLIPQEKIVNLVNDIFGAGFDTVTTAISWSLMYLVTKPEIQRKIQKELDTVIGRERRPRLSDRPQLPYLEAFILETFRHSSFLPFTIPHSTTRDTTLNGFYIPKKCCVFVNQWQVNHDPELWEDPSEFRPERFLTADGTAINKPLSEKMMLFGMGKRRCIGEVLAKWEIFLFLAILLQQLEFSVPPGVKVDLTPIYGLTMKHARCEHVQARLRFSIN
Sequence of CYP3A4 (P08684 whole entry): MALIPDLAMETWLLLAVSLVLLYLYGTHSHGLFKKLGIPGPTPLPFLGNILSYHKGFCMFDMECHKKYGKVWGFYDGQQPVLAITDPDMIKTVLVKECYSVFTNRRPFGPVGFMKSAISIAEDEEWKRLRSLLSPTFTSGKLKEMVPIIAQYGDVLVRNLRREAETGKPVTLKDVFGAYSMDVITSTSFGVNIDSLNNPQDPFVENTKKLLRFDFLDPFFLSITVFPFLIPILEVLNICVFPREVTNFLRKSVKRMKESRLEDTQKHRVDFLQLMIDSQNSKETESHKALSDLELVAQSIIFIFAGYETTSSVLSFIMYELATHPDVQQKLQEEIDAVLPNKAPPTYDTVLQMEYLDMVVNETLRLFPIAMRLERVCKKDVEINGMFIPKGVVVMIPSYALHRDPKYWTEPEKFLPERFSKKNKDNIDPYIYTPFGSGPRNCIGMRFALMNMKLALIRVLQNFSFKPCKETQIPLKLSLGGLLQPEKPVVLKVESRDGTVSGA
Sequence of Mitogen-activated protein kinase 10 (Homo sapiens) (P53779 whole entry): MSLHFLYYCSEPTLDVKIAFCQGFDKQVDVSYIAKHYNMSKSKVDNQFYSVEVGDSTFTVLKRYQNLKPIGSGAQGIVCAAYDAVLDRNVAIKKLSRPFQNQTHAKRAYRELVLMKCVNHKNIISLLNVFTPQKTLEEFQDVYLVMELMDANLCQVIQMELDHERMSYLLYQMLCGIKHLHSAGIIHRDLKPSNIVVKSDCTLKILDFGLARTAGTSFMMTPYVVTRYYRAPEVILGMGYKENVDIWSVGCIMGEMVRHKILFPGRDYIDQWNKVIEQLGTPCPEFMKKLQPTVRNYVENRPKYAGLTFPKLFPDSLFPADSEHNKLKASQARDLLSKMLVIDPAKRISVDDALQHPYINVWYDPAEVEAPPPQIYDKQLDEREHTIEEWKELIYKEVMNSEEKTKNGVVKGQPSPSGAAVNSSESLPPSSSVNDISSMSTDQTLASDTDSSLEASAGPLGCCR
Sequence of Mitogen-activated protein kinase 9 (Homo sapiens) (P45984 whole entry, looked up): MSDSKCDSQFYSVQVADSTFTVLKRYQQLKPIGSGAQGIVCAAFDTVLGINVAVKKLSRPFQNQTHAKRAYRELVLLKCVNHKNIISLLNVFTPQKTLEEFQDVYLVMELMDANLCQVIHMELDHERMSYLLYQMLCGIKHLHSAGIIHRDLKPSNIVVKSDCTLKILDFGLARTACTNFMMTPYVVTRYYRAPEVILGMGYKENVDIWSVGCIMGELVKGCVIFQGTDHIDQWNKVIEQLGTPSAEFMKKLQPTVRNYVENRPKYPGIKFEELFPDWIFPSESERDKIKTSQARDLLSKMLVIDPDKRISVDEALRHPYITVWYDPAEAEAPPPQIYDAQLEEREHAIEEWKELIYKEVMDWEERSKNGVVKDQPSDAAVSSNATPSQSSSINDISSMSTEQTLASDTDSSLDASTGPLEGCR
Sequence of Mitogen-activated protein kinase 8 (Homo sapiens) (P45983 whole entry): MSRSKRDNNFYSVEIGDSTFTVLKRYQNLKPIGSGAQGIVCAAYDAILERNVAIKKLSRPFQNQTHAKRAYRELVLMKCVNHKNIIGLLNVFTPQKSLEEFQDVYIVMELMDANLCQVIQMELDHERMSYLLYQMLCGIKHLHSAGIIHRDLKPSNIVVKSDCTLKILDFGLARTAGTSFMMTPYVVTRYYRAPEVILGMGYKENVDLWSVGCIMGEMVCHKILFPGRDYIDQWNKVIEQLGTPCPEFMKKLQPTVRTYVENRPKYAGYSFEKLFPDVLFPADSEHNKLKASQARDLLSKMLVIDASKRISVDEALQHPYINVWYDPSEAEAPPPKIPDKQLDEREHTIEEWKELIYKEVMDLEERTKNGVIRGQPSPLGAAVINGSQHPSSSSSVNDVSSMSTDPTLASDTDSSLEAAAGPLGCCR
Sequence of CYP2C9 (P11712 whole entry): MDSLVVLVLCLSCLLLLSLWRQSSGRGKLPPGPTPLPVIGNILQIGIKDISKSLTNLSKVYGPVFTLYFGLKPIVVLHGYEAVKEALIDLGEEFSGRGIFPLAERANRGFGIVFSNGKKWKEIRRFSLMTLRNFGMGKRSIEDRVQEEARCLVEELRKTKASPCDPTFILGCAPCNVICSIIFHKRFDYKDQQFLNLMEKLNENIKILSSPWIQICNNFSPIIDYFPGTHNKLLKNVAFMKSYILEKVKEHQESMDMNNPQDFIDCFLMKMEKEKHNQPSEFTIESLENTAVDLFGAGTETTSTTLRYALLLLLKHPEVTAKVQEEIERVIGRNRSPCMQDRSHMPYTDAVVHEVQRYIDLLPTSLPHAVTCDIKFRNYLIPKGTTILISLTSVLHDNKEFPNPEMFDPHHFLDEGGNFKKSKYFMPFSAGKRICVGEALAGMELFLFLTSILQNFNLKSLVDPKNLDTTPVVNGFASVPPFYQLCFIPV

SMILES: CC(C)NCC(O)COc1cccc2ccccc12 (stereo unspecified) [PROPRANOLOL]
- Papp at 10 µM [1]: 71.1 ×10⁻⁶ cm/s

SMILES: CCc1nc(-c2cccc(C)c2)c(-c2ccnc(NC(=O)c3ccccc3)c2)s1 [TAK-715]
- inhibition in vivo at 10 mg/kg [2]: 6%

SMILES: O=C(Nc1c(Cl)c[n+]([O-])cc1Cl)c1ccc(OC(F)F)c(OCC2CC2)c1
- fraction unbound [3]: 0.04

SMILES: C[S+]([O-])c1ccc(-c2nc(-c3ccc(F)cc3)c(-c3ccncc3)[nH]2)cc1 (stereo unspecified) [SB-203580]
- inhibition in vivo at 3 mg/kg [4]: 37%
- inhibition [5]: Active
- inhibition [6]: Active
- inhibition [7]: inactive

SMILES: CSc1nc(-c2ccc(F)cc2)c(-c2ccnc(Nc3ccccc3)c2)[nH]1
- inhibition at 10 µM [8]: 74.5%
- AUC(0-t) [9]: 3710 ng·h/mL and 9.86 µM·h
- Activity [10]: Non-Toxic
- inhibition at 10 µM [11]: 72%
- inhibition [12]: > 70%
- Activity [13]: Non-Toxic
- inhibition at 10 µM [14]: 60%
- Cmax [15]: 608 ng/mL and 1.61 µM
- inhibition [16]: > 70%
- Activity [17]: Non-Toxic
- Tmax [18]: 2 h
- Activity [19]: Non-Toxic
- inhibition [20]: > 70%
- Activity [21]: Non-Toxic
- inhibition [22]: > 70%
- inhibition at 10 µM [23]: 90%
- half-life [24]: 2.8 h
- inhibition in vivo at 10 mg/kg [25]: 60%
- Activity [26]: Non-Toxic
- Activity [27]: Active
- inhibition at 10 µM [28]: 16.5%
- Activity [29]: Non-Toxic

SMILES: CS(=O)(=O)c1nc(-c2ccc(F)cc2)c(-c2ccnc(NC3CCOCC3)c2)[nH]1
- inhibition in vivo at 10 mg/kg [2]: 21%
- inhibition [30]: 36%
